Assay [1] in a line: inhibitors of TNFa-induced NFkB p65 translocation, primary screen, imaging, HUVEC, MLSMR starter and 10KST1 sets (AID 438;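 active means inhibition above 20% together with a positive visual image hit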;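 further: compound added about 3h40 before a 20 min TNFalpha stimulation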;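 on inhibition: signal is the nuclear over cytoplasmic p65 intensity ratio per well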). Conditions: HUVEC TNFa-induced p65 nuclear translocation; cell count: measured here: nuclei count (cytotoxicity indicator), at 2.08 µM; inhibition: at 2 µM, stronger effect = higher value, 0% TNFa-plus-vehicle, 100% no-TNFa wells.
The nature of assay [2]: inhibitors of mutant huntingtin aggregation, primary screen, imaging, exon1htt(103Q)mCFP cells, high-content imaging (AID 483;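 active means visual image review flags a hit and inhibition of aggregation exceeds 20%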;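 further: compound exposure lasted 3 days before fixation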;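 on nuclei count: percent of the per-plate median nuclei count of sample wells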). As to conditions: exon1htt(103Q)mCFP cell line, aggregate imaging, at 2 µM; inhibition of aggregation: stronger effect = higher value; nuclei count: measured here: cell count, toxicity.
Assay [3] is described as follows: inhibitors of E-selectin induction by TNFa, primary screen, imaging, HUVEC, immunofluorescence, MLSMR starter and 10KST1 sets (AID 487;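 active means visually confirmed hit in the image check and inhibition above 20%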;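 on inhibition: signal is fraction of cell area covered by stained E-selectin grains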;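 on nuclei count: 100% = median nuclei count of all wells on the same plate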). Conditions: HUVEC TNFalpha-induced E-selectin immunofluorescence imaging, at 2 µM; inhibition: stronger effect = higher value; nuclei count: measured here: cell number, toxicity.
Assay [4] deals with Voltage-gated potassium channel subunit beta-2 (Rattus norvegicus) (UniProt P62483). Description: KvBeta enzyme negative modulators, primary screen, biochemical, NADPH fluorescence (AID 622;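 active means fluorescence slope higher than the sample average by over 3 SD, cut at about -0.22 in these data, passing the limit was not always enough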;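 further: slope of raw intensity against log time taken from 70 to 1610 s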). As to conditions: recombinant KvBeta, 4-cyanobenzaldehyde reduction, at 10 µM, stronger effect = higher value.
For assay [5] the target is unchanged. The assay can be described thus: KvBeta positive modulators, primary screen, biochemical, NADPH fluorescence (AID 623;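 active means NADPH fluorescence slope more negative than the mean of all samples by about 3 SD, 99.7% confidence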;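 further: fluorescence intensity change per second fitted from 20 to 320 s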). As to conditions: Recombinant KvBeta, NADPH fluorescence decrease slope, 10 min; at 10 µM; stronger effect = lower value.
In assay [6] the target is Muscarinic acetylcholine receptor M4 (Homo sapiens) (UniProt P08173). Description: compounds altering M4/GIRK thallium flux, either direction, primary screen, M4 allosteric agonist project, cell-based, HEK293 M4/GIRK, BTC-AM (AID 625).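 Further: thallium influx through GIRK channels coupled to M4 in HEK293 cells with BTC-AM dye.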 As to conditions: at 10 µM, actives lie on both sides. In short, it runs like this:
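Assay system: HEK293 cells with M4 receptor and GIRK channels / Controls: carbachol and DMSO controls / Schedule: 1 h dye loading, 2 min kinetic read / Technique: kinetic fluorescence with BTC-AM dye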

Assay [7] is described as follows: inhibitors of Sendai virus-induced IRF3 signaling, primary screen, TLR/RLR signaling modifier project, cell-based, Sendai virus stimulus, luciferase, 10K MLSCN set (AID 602276;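 active means inhibition at or above 50% at 10 µM; inactive means inhibition below 50%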;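 further: firefly luciferase from ISG56 promoter only with Renilla not read in this screen; 0% = Sendai virus plus DMSO and 100% = medium plus DMSO without virus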). As to conditions: HEK293 RL24 IRF3 luciferase reporter, at 10 µM, stronger effect = higher value. On the technique in general: Reporter assays use an easily measured gene product as a stand-in for the process of interest.

Assay [8] is described as follows: inhibitors of poly I:C-induced TLR3 signaling, primary screen, cell-based, poly I:C stimulus, luciferase, 10K MLSCN set (AID 602277;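 active means inhibition of the reporter signal at or above 50%; inactive means inhibition below 50%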). Conditions: HEK293-TLR3 RL24 IRF3 luciferase reporter, at 10 µM, stronger effect = higher value.

Calls of active or inactive are those of the source.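 How the source made its calls, unless noted: active means fluorescence slope after compound addition differing from the mean of all tested samples at 99.7% confidence, mostly higher but some lower; inactive means the rest.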

Chain of Muscarinic acetylcholine receptor M4 (Homo sapiens) (P08173 whole entry, looked up): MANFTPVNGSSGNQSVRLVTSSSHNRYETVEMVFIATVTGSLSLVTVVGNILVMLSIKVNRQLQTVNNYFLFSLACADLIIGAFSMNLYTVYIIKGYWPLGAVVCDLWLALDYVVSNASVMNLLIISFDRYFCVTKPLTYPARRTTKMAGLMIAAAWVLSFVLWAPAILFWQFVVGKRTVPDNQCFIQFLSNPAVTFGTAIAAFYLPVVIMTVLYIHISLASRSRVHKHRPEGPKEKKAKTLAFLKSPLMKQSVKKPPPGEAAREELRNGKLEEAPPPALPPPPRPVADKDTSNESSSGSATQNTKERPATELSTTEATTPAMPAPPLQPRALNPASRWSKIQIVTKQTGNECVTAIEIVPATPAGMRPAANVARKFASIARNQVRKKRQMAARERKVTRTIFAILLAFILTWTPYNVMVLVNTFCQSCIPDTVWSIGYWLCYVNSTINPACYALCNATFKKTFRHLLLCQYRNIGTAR
Chain of Voltage-gated potassium channel subunit beta-2 (Rattus norvegicus) (P62483 whole entry, looked up): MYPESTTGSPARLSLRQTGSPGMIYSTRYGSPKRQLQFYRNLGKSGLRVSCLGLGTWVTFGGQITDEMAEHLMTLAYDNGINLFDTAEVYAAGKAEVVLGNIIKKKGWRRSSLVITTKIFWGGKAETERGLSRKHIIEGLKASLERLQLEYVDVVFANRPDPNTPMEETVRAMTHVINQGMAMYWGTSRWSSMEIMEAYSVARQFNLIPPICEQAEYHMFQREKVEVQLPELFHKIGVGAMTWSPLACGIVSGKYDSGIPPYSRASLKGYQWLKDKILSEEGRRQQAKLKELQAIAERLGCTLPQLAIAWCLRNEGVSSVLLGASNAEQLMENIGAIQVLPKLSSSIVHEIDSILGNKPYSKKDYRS

Take `CCC(=NC(C)c1ccccc1)c1c(O)n(C)c(=O)n(C)c1=O` (centres undefined): in assay [1], the cell count came to 287. Besides, the inhibition – broadly, the relative decrease from the control value, in per cent – was 9.3% (inactive) in assay [1], -50.4% (inactive) in assay [3], 8.09% (inactive) in assay [7] and -40% (inactive) in assay [8]. In addition, the inhibition of aggregation in assay [2] is 3.2% (inactive). Also, the values for the nuclei count in assay [2] and in assay [3] were 72.1% and 133%, respectively. Also, the fluorescence slope in assay [4] is -0.518 (inactive); in assay [6], 0.00372 (inactive). For the same compound, in assay [5], the NADPH fluorescence slope was -0.000132 (inactive).
In the case of `CCc1cc2c(=O)c(-c3ccc4c(c3)OCCO4)coc2cc1OC(=O)c1ccco1`, the cell count in assay [1] was found to be 637. The inhibition is -5.2% (inactive) in assay [1], -184% (inactive) in assay [3], -45.7% (inactive) in assay [7] and -122% (inactive) in assay [8]. The inhibition of aggregation in assay [2] is 4.7% (inactive). The nuclei count was found to be 92.8% in assay [2] and 105% in assay [3]. Further, the fluorescence slope is -0.554 (inactive) in assay [4] and 0.00495 (inactive) in assay [6]. In assay [5], the NADPH fluorescence slope was -4.2e-05 (inactive).
Take `COc1ccccc1NC(=O)N1CCN(c2cccc(C(F)(F)F)c2)CC1`: the cell count in assay [1] was found to be 380. Moreover, the inhibition in assay [1] is 4.7% (inactive); in assay [3], -103% (inactive); in assay [7] it was -10.2% (inactive); in assay [8] it was -42% (inactive). The inhibition of aggregation in assay [2] was 12.5% (inactive). For the same compound, the nuclei count in assay [2] came to 107%; in assay [3], 118%. In addition, the fluorescence slope is -0.27 (inactive) in assay [4] and 0.00535 (inactive) in assay [6]. The NADPH fluorescence slope in assay [5] is -2.7e-05 (inactive).
Take `COc1ccc(C2C(C#N)=C(C)NC3=C2C(=O)CC(C)(C)C3)c(OC)c1` (centres undefined): in assay [1], the cell count worked out at 252. In addition, the inhibition in assay [1] was -8% (inactive); in assay [3] it was 31.4% (inactive); in assay [7] it was 15.1% (inactive); in assay [8] it was 18.9% (inactive). The inhibition of aggregation in assay [2] was 19.6% (inactive). Besides, the values for the nuclei count in assay [2] and in assay [3] were 70.9% and 96%, respectively. The fluorescence slope in assay [4] is -0.463 (inactive); in assay [6], 0.00543 (inactive). In assay [5], the NADPH fluorescence slope is -4.1e-06 (inactive).
Turning to `CCOC(=O)c1c(NCc2ccc3c(c2)OCO3)c2ccccc2[nH]c1=O`, in assay [1], the cell count worked out at 509. In addition, the inhibition in assay [1] was -9.9% (inactive); in assay [3] it was -51.7% (inactive); in assay [7] it was 12.5% (inactive); in assay [8] it was -13.3% (inactive). The inhibition of aggregation in assay [2] is 16.6% (inactive). The nuclei count is 94.1% in assay [2] and 111% in assay [3]. In addition, the fluorescence slope in assay [4] is -0.252 (inactive); in assay [6] it was 0.00507 (inactive). For the same compound, in assay [5], the NADPH fluorescence slope was -2.6e-05 (inactive).
For `Cc1cccc(Cn2c(=O)n(Cc3ccco3)c(=O)c3ccccc32)c1`, in assay [1], the cell count was found to be 659. The inhibition in assay [1] is 0.5% (inactive); in assay [3], -39% (inactive); in assay [7], 0.06% (inactive); in assay [8] it was -5.18% (inactive). Moreover, the inhibition of aggregation in assay [2] is -10.9% (inactive). Moreover, the nuclei count in assay [2] was 122%; in assay [3], 113%. Also, the results for the fluorescence slope in assay [4] and in assay [6] were -0.608 (inactive) and 0.00404 (inactive), respectively. In assay [5], the NADPH fluorescence slope was -3.9e-05 (inactive).
For the compound `COc1ccc2c(c1)Sc1ccccc1N2CCN(C)C`, in assay [1], the cell count is 676. The inhibition is -8.8% (inactive) in assay [1], -11.3% (inactive) in assay [3], 8.63% (inactive) in assay [7] and 14.5% (inactive) in assay [8]. For the same compound, the inhibition of aggregation in assay [2] was 2.5% (inactive). Further, the results for the nuclei count in assay [2] and in assay [3] were 117% and 103%, respectively. Besides, the fluorescence slope in assay [4] is -0.573 (inactive); in assay [6], 0.00495 (inactive). Further, in assay [5], the NADPH fluorescence slope was -2.9e-05 (inactive).
Take `O=C(NCc1ccccn1)Nc1ccc2c(c1)OCO2`: the cell count in assay [1] came to 415. The inhibition in assay [1] is -12.8% (inactive); in assay [3], 3.1% (inactive); in assay [7], 10.3% (inactive); in assay [8], 99.1% (active). In assay [2], the inhibition of aggregation was -6.8% (inactive). In addition, the nuclei count in assay [2] was 100%; in assay [3], 92.3%. For the same compound, the fluorescence slope in assay [4] is -0.459 (inactive); in assay [6], 0.00592 (inactive). The NADPH fluorescence slope in assay [5] was -1.3e-06 (inactive).
Regarding `O=C(Nc1ccccc1)N(CCN1CCOCC1)Cc1ccccc1F`, the cell count in assay [1] turned out to be 665. Further, the inhibition was -4.1% (inactive) in assay [1], -68% (inactive) in assay [3], -14.2% (inactive) in assay [7] and -15.8% (inactive) in assay [8]. The inhibition of aggregation in assay [2] was -16.2% (inactive). In addition, the nuclei count was 101% in assay [2] and 96.7% in assay [3]. In addition, the fluorescence slope in assay [4] was -0.61 (inactive); in assay [6], 0.00376 (inactive). The NADPH fluorescence slope in assay [5] was 1.5e-05 (inactive).
With `CC(OC1=CC(=O)CCC1)C(=O)c1ccccc1` (centres undefined), the cell count in assay [1] came to 370. Besides, the inhibition in assay [1] is 10.4% (inactive); in assay [3], 24.1% (inactive); in assay [7], 14.1% (inactive); in assay [8], 18.3% (inactive). Also, in assay [2], the inhibition of aggregation is 36.6% (active). The results for the nuclei count in assay [2] and in assay [3] were 64.2% and 72.3%, respectively. The fluorescence slope in assay [4] was -0.569 (inactive); in assay [6] it was 0.00642 (inactive). Besides, the NADPH fluorescence slope in assay [5] was 1.9e-05 (inactive).
For the compound `COc1cccc(-n2nnnc2SCC(=O)NCc2ccco2)c1`, the cell count in assay [1] amounted to 423. The inhibition in assay [1] was -3.3% (inactive); in assay [3], -44.9% (inactive); in assay [7], 19.3% (inactive); in assay [8], 21.4% (inactive). The inhibition of aggregation in assay [2] is -7.7% (inactive). The nuclei count in assay [2] worked out at 94%; in assay [3], 128%. In addition, the fluorescence slope in assay [4] is -0.548 (inactive); in assay [6], 0.00522 (inactive). Further, the NADPH fluorescence slope in assay [5] is -2.6e-05 (inactive).
As for `CCn1nnc(NC(=O)c2cc3ccccc3o2)n1`, the cell count in assay [1] was 332. Besides, the inhibition in assay [1] is 0.5% (inactive); in assay [3] it was -51% (inactive); in assay [7], -50.7% (inactive); in assay [8], -120% (inactive). In assay [2], the inhibition of aggregation was 7.1% (inactive). In addition, the figures for the nuclei count in assay [2] and in assay [3] were 87.2% and 102%, respectively. The fluorescence slope in assay [4] is -0.297 (inactive); in assay [6], 0.00628 (inactive). Also, the NADPH fluorescence slope in assay [5] was -7.3e-06 (inactive).
As to `COC(=O)c1ccc2ncccc2c1`, the cell count in assay [1] was found to be 378. The inhibition in assay [1] was 2.6% (inactive); in assay [3], -10.4% (inactive); in assay [7], -15.2% (inactive); in assay [8], -24.8% (inactive). Moreover, in assay [2], the inhibition of aggregation is 9.1% (inactive). For the same compound, the values for the nuclei count in assay [2] and in assay [3] were 106% and 95.7%, respectively. In addition, the fluorescence slope in assay [4] was -0.536 (inactive); in assay [6], 0.00451 (inactive). In assay [5], the NADPH fluorescence slope is -8.5e-05 (inactive).
Take `COc1ccc(NC(=O)N2CCC(O)(c3cccnc3)CC2)c(OC)c1`: the cell count in assay [1] was found to be 643. Besides, the inhibition is -6.3% (inactive) in assay [1], -161% (inactive) in assay [3], 10.9% (inactive) in assay [7] and 12.7% (inactive) in assay [8]. Further, the inhibition of aggregation in assay [2] was 13% (inactive). The nuclei count in assay [2] was found to be 88.6%; in assay [3], 145%. Moreover, the fluorescence slope in assay [4] is -0.558 (inactive); in assay [6] it was 0.00818 (inactive). Besides, the NADPH fluorescence slope in assay [5] is -3.4e-05 (inactive).

The values above are taken from PubChem BioAssay.
